{"source": "paper PMC6218153", "about": "(Journal of Alzheimer's Disease Reports, 2018)", "experiment": "PK study in plasma and CSF after single IV, SC or IN dose", "type": "in vivo, rat", "in_short": "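Cannulated rats (jugular vein, intracisternal; n = 6/route) received a single dose in PBS: IV or SC ~11 mg/kg over 1 min, or IN ~5.5 mg/kg, 10 μL per nostril at 6-min intervals over 18 min. K2EDTA plasma was taken pre-dose to 165 min and CSF pre-dose to 150/180 min. LC/MS/MS (ESI+, 1007.55 > 876.35) with noncompartmental PK; CL = Dose/AUC. CSF ratio = dose-normalised CSF AUC relative to IV.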", "note": "Marks after values point to notes of the source that are not given here. Where no end group is shown, it is not given here.", "data": [{"sequence": "DEEEDEEL [P8, DEEEDEEL]", "values": [{"measurement": "P8 concentration in plasma", "setting": "IN 5.5 mg/kg single dose, 5 min, Rat 1", "result": 137, "unit": "ng/mL"}, {"measurement": "P8 concentration in plasma", "setting": "IN 5.5 mg/kg single dose, 5 min, Rat 2", "result": 262, "unit": "ng/mL"}, {"measurement": "P8 concentration in plasma", "setting": "IN 5.5 mg/kg single dose, 5 min, Rat 3", "result": 191, "unit": "ng/mL"}, {"measurement": "P8 concentration in CSF", "setting": "IN 5.5 mg/kg single dose, 10 min, Rat 2", "result": 3.09, "unit": "ng/mL"}, {"measurement": "P8 concentration in CSF", "setting": "IN 5.5 mg/kg single dose, 10 min, Rat 3", "result": 32.8, "unit": "ng/mL"}, {"measurement": "P8 concentration in plasma", "setting": "IN 5.5 mg/kg single dose, 15 min, Rat 1", "result": 102, "unit": "ng/mL"}, {"measurement": "P8 concentration in plasma", "setting": "IN 5.5 mg/kg single dose, 15 min, Rat 2", "result": 234, "unit": "ng/mL"}, {"measurement": "P8 concentration in plasma", "setting": "IN 5.5 mg/kg single dose, 15 min, Rat 3", "result": 150, "unit": "ng/mL"}, {"measurement": "P8 concentration in plasma", "setting": "IN 5.5 mg/kg single dose, 25 min, Rat 1", "result": 60.8, "unit": "ng/mL"}, {"measurement": "P8 concentration in plasma", "setting": "IN 5.5 mg/kg single dose, 25 min, Rat 2", "result": "123^b ng/mL"}, {"measurement": "P8 concentration in plasma", "setting": "IN 5.5 mg/kg single dose, 25 min, Rat 3", "result": 90.6, "unit": "ng/mL"}, {"measurement": "P8 concentration in CSF", "setting": "IN 5.5 mg/kg single dose, 30 min, Rat 2", "result": 1.03, "unit": "ng/mL"}, {"measurement": "P8 concentration in CSF", "setting": "IN 5.5 mg/kg single dose, 30 min, Rat 3", "result": 1.95, "unit": "ng/mL"}, {"measurement": "P8 concentration in plasma", "setting": "IN 5.5 mg/kg single dose, 35 min, Rat 1", "result": 53.7, "unit": "ng/mL"}, {"measurement": "P8 concentration in plasma", "setting": "IN 5.5 mg/kg single dose, 35 min, Rat 2", "result": 85.9, "unit": "ng/mL"}, {"measurement": "P8 concentration in plasma", "setting": "IN 5.5 mg/kg single dose, 35 min, Rat 3", "result": 66.0, "unit": "ng/mL"}, {"measurement": "P8 concentration in plasma", "setting": "IN 5.5 mg/kg single dose, 50 min, Rat 1", "result": 66.1, "unit": "ng/mL"}, {"measurement": "P8 concentration in plasma", "setting": "IN 5.5 mg/kg single dose, 50 min, Rat 2", "result": 67.7, "unit": "ng/mL"}, {"measurement": "P8 concentration in plasma", "setting": "IN 5.5 mg/kg single dose, 50 min, Rat 3", "result": 45.1, "unit": "ng/mL"}, {"measurement": "P8 concentration in CSF", "setting": "IN 5.5 mg/kg single dose, 60 min, Rat 1", "result": 1.18, "unit": "ng/mL"}, {"measurement": "P8 concentration in CSF", "setting": "IN 5.5 mg/kg single dose, 60 min, Rat 2", "result": 0.632, "unit": "ng/mL"}, {"measurement": "P8 concentration in CSF", "setting": "IN 5.5 mg/kg single dose, 60 min, Rat 3", "result": 1.28, "unit": "ng/mL"}, {"measurement": "P8 concentration in plasma", "setting": "IN 5.5 mg/kg single dose, 70 min, Rat 1", "result": 37.6, "unit": "ng/mL"}, {"measurement": "P8 concentration in plasma", "setting": "IN 5.5 mg/kg single dose, 70 min, Rat 2", "result": 55.3, "unit": "ng/mL"}, {"measurement": "P8 concentration in plasma", "setting": "IN 5.5 mg/kg single dose, 70 min, Rat 3", "result": 32.1, "unit": "ng/mL"}, {"measurement": "P8 concentration in plasma", "setting": "IN 5.5 mg/kg single dose, 90 min, Rat 1", "result": 32.2, "unit": "ng/mL"}, {"measurement": "P8 concentration in plasma", "setting": "IN 5.5 mg/kg single dose, 90 min, Rat 2", "result": 42.8, "unit": "ng/mL"}, {"measurement": "P8 concentration in plasma", "setting": "IN 5.5 mg/kg single dose, 90 min, Rat 3", "result": 20.7, "unit": "ng/mL"}, {"measurement": "P8 concentration in CSF", "setting": "IN 5.5 mg/kg single dose, 100 min, Rat 1", "result": 0.537, "unit": "ng/mL"}, {"measurement": "P8 concentration in CSF", "setting": "IN 5.5 mg/kg single dose, 100 min, Rat 2", "result": 2.39, "unit": "ng/mL"}, {"measurement": "P8 concentration in CSF", "setting": "IN 5.5 mg/kg single dose, 100 min, Rat 3", "result": 0.532, "unit": "ng/mL"}, {"measurement": "P8 concentration in plasma", "setting": "IN 5.5 mg/kg single dose, 110 min, Rat 1", "result": 26.0, "unit": "ng/mL"}, {"measurement": "P8 concentration in plasma", "setting": "IN 5.5 mg/kg single dose, 110 min, Rat 2", "result": 27.0, "unit": "ng/mL"}, {"measurement": "P8 concentration in plasma", "setting": "IN 5.5 mg/kg single dose, 110 min, Rat 3", "result": 13.9, "unit": "ng/mL"}, {"measurement": "P8 concentration in plasma", "setting": "IN 5.5 mg/kg single dose, 130 min, Rat 1", "result": 33.2, "unit": "ng/mL"}, {"measurement": "P8 concentration in plasma", "setting": "IN 5.5 mg/kg single dose, 130 min, Rat 2", "result": 15.0, "unit": "ng/mL"}, {"measurement": "P8 concentration in plasma", "setting": "IN 5.5 mg/kg single dose, 130 min, Rat 3", "result": 14.3, "unit": "ng/mL"}, {"measurement": "P8 concentration in CSF", "setting": "IN 5.5 mg/kg single dose, 150 min, Rat 1", "result": 0.581, "unit": "ng/mL"}, {"measurement": "P8 concentration in CSF", "setting": "IN 5.5 mg/kg single dose, 150 min, Rat 3", "result": 1.16, "unit": "ng/mL"}, {"measurement": "P8 concentration in plasma", "setting": "IN 5.5 mg/kg single dose, 165 min, Rat 1", "result": 32.7, "unit": "ng/mL"}, {"measurement": "P8 concentration in plasma", "setting": "IN 5.5 mg/kg single dose, 165 min, Rat 2", "result": 14.9, "unit": "ng/mL"}, {"measurement": "P8 concentration in plasma", "setting": "IN 5.5 mg/kg single dose, 165 min, Rat 3", "result": 17.1, "unit": "ng/mL"}, {"measurement": "P8 concentration in plasma", "setting": "IV 11.0 mg/kg single dose, 5 min, Rat 1", "result": "102,000 ng/mL"}, {"measurement": "P8 concentration in plasma", "setting": "IV 11.0 mg/kg single dose, 5 min, Rat 2", "result": "45,300 ng/mL"}, {"measurement": "P8 concentration in plasma", "setting": "IV 11.0 mg/kg single dose, 5 min, Rat 3", "result": "43,600 ng/mL"}, {"measurement": "P8 concentration in CSF", "setting": "IV 11.0 mg/kg single dose, 10 min, Rat 2", "result": "50.1^c ng/mL"}, {"measurement": "P8 concentration in CSF", "setting": "IV 11.0 mg/kg single dose, 10 min, Rat 3", "result": "85.7^c ng/mL"}, {"measurement": "P8 concentration in plasma", "setting": "IV 11.0 mg/kg single dose, 15 min, Rat 2", "result": "12,600 ng/mL"}, {"measurement": "P8 concentration in plasma", "setting": "IV 11.0 mg/kg single dose, 15 min, Rat 3", "result": "8,460 ng/mL"}, {"measurement": "P8 concentration in plasma", "setting": "IV 11.0 mg/kg single dose, 25 min, Rat 1", "result": "4,250 ng/mL"}, {"measurement": "P8 concentration in plasma", "setting": "IV 11.0 mg/kg single dose, 25 min, Rat 2", "result": "5,650 ng/mL"}, {"measurement": "P8 concentration in plasma", "setting": "IV 11.0 mg/kg single dose, 25 min, Rat 3", "result": "3,230 ng/mL"}, {"measurement": "P8 concentration in CSF", "setting": "IV 11.0 mg/kg single dose, 30 min, Rat 1", "result": 42.5, "unit": "ng/mL"}, {"measurement": "P8 concentration in CSF", "setting": "IV 11.0 mg/kg single dose, 30 min, Rat 2", "result": "48.2^c ng/mL"}, {"measurement": "P8 concentration in CSF", "setting": "IV 11.0 mg/kg single dose, 30 min, Rat 3", "result": 39.3, "unit": "ng/mL"}, {"measurement": "P8 concentration in plasma", "setting": "IV 11.0 mg/kg single dose, 35 min, Rat 1", "result": "2,160 ng/mL"}, {"measurement": "P8 concentration in plasma", "setting": "IV 11.0 mg/kg single dose, 35 min, Rat 2", "result": "2,710 ng/mL"}, {"measurement": "P8 concentration in plasma", "setting": "IV 11.0 mg/kg single dose, 35 min, Rat 3", "result": "1,770 ng/mL"}, {"measurement": "P8 concentration in plasma", "setting": "IV 11.0 mg/kg single dose, 50 min, Rat 1", "result": 878, "unit": "ng/mL"}, {"measurement": "P8 concentration in plasma", "setting": "IV 11.0 mg/kg single dose, 50 min, Rat 2", "result": "1,190 ng/mL"}, {"measurement": "P8 concentration in plasma", "setting": "IV 11.0 mg/kg single dose, 50 min, Rat 3", "result": 713, "unit": "ng/mL"}, {"measurement": "P8 concentration in CSF", "setting": "IV 11.0 mg/kg single dose, 60 min, Rat 1", "result": 22.8, "unit": "ng/mL"}, {"measurement": "P8 concentration in CSF", "setting": "IV 11.0 mg/kg single dose, 60 min, Rat 2", "result": 17.8, "unit": "ng/mL"}, {"measurement": "P8 concentration in CSF", "setting": "IV 11.0 mg/kg single dose, 60 min, Rat 3", "result": 16.9, "unit": "ng/mL"}, {"measurement": "P8 concentration in plasma", "setting": "IV 11.0 mg/kg single dose, 70 min, Rat 1", "result": 392, "unit": "ng/mL"}, {"measurement": "P8 concentration in plasma", "setting": "IV 11.0 mg/kg single dose, 70 min, Rat 2", "result": 313, "unit": "ng/mL"}, {"measurement": "P8 concentration in plasma", "setting": "IV 11.0 mg/kg single dose, 70 min, Rat 3", "result": 199, "unit": "ng/mL"}, {"measurement": "P8 concentration in CSF", "setting": "IV 11.0 mg/kg single dose, 100 min, Rat 1", "result": 10.7, "unit": "ng/mL"}, {"measurement": "P8 concentration in CSF", "setting": "IV 11.0 mg/kg single dose, 100 min, Rat 2", "result": 8.69, "unit": "ng/mL"}, {"measurement": "P8 concentration in CSF", "setting": "IV 11.0 mg/kg single dose, 100 min, Rat 3", "result": 4.08, "unit": "ng/mL"}, {"measurement": "P8 concentration in plasma", "setting": "IV 11.0 mg/kg single dose, 110 min, Rat 1", "result": 93.1, "unit": "ng/mL"}, {"measurement": "P8 concentration in plasma", "setting": "IV 11.0 mg/kg single dose, 110 min, Rat 2", "result": 36.4, "unit": "ng/mL"}, {"measurement": "P8 concentration in plasma", "setting": "IV 11.0 mg/kg single dose, 110 min, Rat 3", "result": 39.8, "unit": "ng/mL"}]}]}
